ChEMBL document CHEMBL1124362, “Synthesis of methotrexate-antibody conjugates by regiospecific coupling and assessment of drug and antitumor activities” (J Med Chem, 1989)
≈ marks a conversion by molar mass, not a printed value. One block for each compound: values may come before it.

Assays:
[1] = target: T1, Dihydrofolate reductase (Bos taurus, UniProt P00376); assay: Concentration required for inhibition of beef liver dihydrofolate reductase
T1 sequence (P00376 whole entry): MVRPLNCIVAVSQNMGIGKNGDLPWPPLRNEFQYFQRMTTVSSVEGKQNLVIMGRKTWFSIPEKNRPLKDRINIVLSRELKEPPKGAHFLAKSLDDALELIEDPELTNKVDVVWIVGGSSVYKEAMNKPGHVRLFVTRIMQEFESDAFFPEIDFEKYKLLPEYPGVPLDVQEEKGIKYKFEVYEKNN

[2] = tested on: M21; assay: Colony count at 20 ug/mL of hydrazone-linked conjugate of MTX and Dal K-20 in melanoma M21 cells; conditions: Homo sapiens
[3] = tested on: CAKI-1; assay: Inhibition of colony formation of Caki-1 cells by hydrazone-linked conjugate (regiospecific coupling) of MTX and Dal K-20; format: functional, cell-based; conditions: Homo sapiens
Outline: (§1)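 Single-cell suspensions (>99% trypan blue-excluding) of M21 melanoma or Caki-1 renal carcinoma cells, 1 × 10⁶ cells/mL in McCoy's medium with 15% dialyzed FCS, exposed 6 h at 37 °C to agent, washed three times, plated in 0.3% agar over 0.5% agar base (10⁴ cells/plate). Incubated at 37 °C, 5% CO₂. Colonies >30 cells counted visually at 14 days, three plates per concentration.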

[4] = tested on: CAKI-1; assay: Inhibition of colony formation of Caki-1 cells by MTX; format: functional, cell-based; conditions: Homo sapiens; outline: as §1
[5] = tested on: M21; assay: Colony count at 15 ug/mL of hydrazone-linked conjugate (regiospecific coupling) of MTX and Dal K-20 in melanoma M21 cells; conditions: Homo sapiens
[6] = tested on: M21; assay: Colony count at 10 ug/mL of amide-linked conjugate of MTX and Dal K-20 in melanoma M21 cells; conditions: Homo sapiens
[7] = tested on: M21; assay: Colony count at 10 ug/mL of amide-linked conjugate (regiospecific coupling) of MTX and Dal K-20 in melanoma M21 cells; conditions: Homo sapiens
[8] = tested on: M21; assay: Colony count at 15 ug/mL of hydrazone-linked conjugate of MTX and Dal K-20 in melanoma M21 cells; conditions: Homo sapiens
[9] = tested on: CAKI-1; assay: Inhibition of colony formation of Caki-1 cells by amide-linked conjugate (regiospecific coupling) of MTX and Dal K-20; format: functional, cell-based; conditions: Homo sapiens; outline: as §1
[10] = tested on: M21; assay: Colony count at 10 ug/mL of hydrazone-linked conjugate (regiospecific coupling) of MTX and Dal K-20 in melanoma M21 cells; conditions: Homo sapiens
[11] = tested on: M21; assay: Colony count at 20 ug/mL of amide-linked conjugate of MTX and Dal K-20 in melanoma M21 cells; conditions: Homo sapiens
[12] = tested on: M21; assay: Colony count at 20 ug/mL of amide-linked conjugate (regiospecific coupling) of MTX and Dal K-20 in melanoma M21 cells; conditions: Homo sapiens
[13] = tested on: M21; assay: Colony count at 20 ug/mL of hydrazone-linked conjugate (regiospecific coupling) of MTX and Dal K-20 in melanoma M21 cells; conditions: Homo sapiens
[14] = tested on: M21; assay: Colony count at 10 ug/mL of hydrazone-linked conjugate of MTX and Dal K-20 in melanoma M21 cells; conditions: Homo sapiens
[15] = tested on: CAKI-1; assay: Inhibition of colony formation of Caki-1 cells by hydrazone-linked conjugate of MTX and Dal K-20; format: functional, cell-based; conditions: Homo sapiens; outline: as §1
[16] = tested on: M21; assay: Colony count at 15 ug/mL of amide-linked conjugate (regiospecific coupling) of MTX and Dal K-20 in melanoma M21 cells; conditions: Homo sapiens
[17] = tested on: M21; assay: Colony count at 15 ug/mL of amide-linked conjugate of MTX and Dal K-20 in melanoma M21 cells; conditions: Homo sapiens
[18] = tested on: CAKI-1; assay: Inhibition of colony formation of Caki-1 cells by amide-linked conjugate of MTX and Dal K-20; format: functional, cell-based; conditions: Homo sapiens; outline: as §1

Compound: CN(Cc1cnc2nc(N)nc(N)c2n1)c1ccc(C(=O)NC(CCC(=O)NN)C(=O)NN)cc1 (stereo unspecified)
IC50 [1]: 37.9 µM

Compound: CN(Cc1cnc2nc(N)nc(N)c2n1)c1ccc(C(=O)NC(CCC(=O)NN)C(=O)O)cc1 (stereo unspecified)
IC50 [1]: 30.7 µM

Compound: CN(Cc1cnc2nc(N)nc(N)c2n1)c1ccc(C(=O)NC(CCC(=O)NN)C(=O)OC(C)(C)C)cc1 (stereo unspecified)
IC50 [1]: 41.2 µM

Now from value to compound, other results behind:

IC50 [1]: 25.4 µM
Compound: COC(=O)CCC(NC(=O)c1ccc(N(C)Cc2cnc3nc(N)nc(N)c3n2)cc1)C(=O)O (stereo unspecified)

IC50 [3]: 3 µg/mL (≈ 6.6 µM)
IC50 [4]: 25 µg/mL (≈ 55 µM)
IC50 [9]: 3.3 µg/mL (≈ 7.26 µM)
IC50 [15]: 3.4 µg/mL (≈ 7.48 µM)
IC50 [18]: 4.5 µg/mL (≈ 9.9 µM)
Compound: CN(Cc1cnc2nc(N)nc(N)c2n1)c1ccc(C(=O)N[C@@H](CCC(=O)O)C(=O)O)cc1 [METHOTREXATE]
colony count [2]: 108 colonies/plate
colony count [5]: 121 colonies/plate
colony count [6]: 109 colonies/plate
colony count [7]: 115 colonies/plate
colony count [8]: 109 colonies/plate
colony count [10]: 120 colonies/plate
colony count [11]: 119 colonies/plate
colony count [12]: 112 colonies/plate
colony count [13]: 115 colonies/plate
colony count [14]: 112 colonies/plate
colony count [16]: 118 colonies/plate
colony count [17]: 117 colonies/plate
